Reference: ChEMBL document CHEMBL1123762, “Synthesis and antiviral evaluation of carbocyclic analogues of 2-amino-6-substituted-purine 3'-deoxyribofuranosides” (1987)
Converted amounts (≈) assume the structure as drawn. “And” between values parts separate entries of the source, which are not always exact repeats. Equal entries are not always repeated.

What was measured:
Type in all cases: functional
[1] = system: unidentified influenza virus; experiment: Antiviral activity is expressed as virus rating (VR) against the influenza Ao/PR/8/34 virus strain
Summary of the method: (§1)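 Virus rating (VR) from CPE inhibition in monolayers: HSV-1 377 and HSV-2 MS in Vero cells, HSV-1 HF in H.Ep.-2 cells, influenza A0/PR/8/34 in MDCK cells. A VR of 1.0 or more means definite, significant activity. A VR of 0.5–0.9 means marginal to moderate activity. A VR below 0.5 usually means no significant activity.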

[2] = system: unidentified influenza virus; experiment: Antiviral activity against the influenza Ao/PR/8/34 virus strain
Summary of the method: (§2)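 Cytopathic effect (CPE) inhibition in cell monolayers. Host cells: HSV-1 strain 377 (TK+) and HSV-2 strain MS (TK+) in Vero cells; HSV-1 strain HF (TK−) in H.Ep.-2 cells; influenza A0/PR/8/34 in Madin-Darby canine kidney cells. MIC50 is the concentration giving 50% inhibition of virus-induced CPE. ara-A was run as the positive control in the HSV tests.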

Human alphaherpesvirus 1 [3] = experiment: Antiviral activity is expressed as virus rating (VR) against the HSV-1 HF strain; summary of the method: as §1
Human alphaherpesvirus 1 [4] = experiment: Antiviral activity is expressed as virus rating (VR) against the HSV-1 377 strain; summary of the method: as §1
Human alphaherpesvirus 1 [5] = experiment: Antiviral activity against the HSV-1 HF strain from monolayers of human epidermoid carcinoma (H.Ep.-2) cells; summary of the method: as §2
[6] = Ratio measured as the VR of C-3''-deoxyribofuranoside to the VR at a MIC of 3 ug/mL
Human alphaherpesvirus 1 [7] = experiment: Antiviral activity against the HSV-1 377 strain from monolayers of vero cells; summary of the method: as §2
[8] = Ratio measured as the VR of C-3''-deoxyribofuranoside to the VR at a MIC of 54 ug/mL
[9] = Ratio measured as the VR of C-3''-deoxyribofuranoside to the VR at a MIC of 14 ug/mL
[10] = Ratio measured as the VR of C-3''-deoxyribofuranoside to the VR at a MIC of 6 ug/mL
[11] = Ratio measured as the VR of C-3''-deoxyribofuranoside to the VR at a MIC of 18 ug/mL
[12] = Ratio measured as the VR of C-3''-deoxyribofuranoside to the VR at a MIC of 15 ug/mL
[13] = Ratio measured as the VR of C-3''-deoxyribofuranoside to the VR at a MIC of 34 ug/mL
[14] = Ratio measured as the VR of C-3''-deoxyribofuranoside to the VR at a MIC of 56 ug/mL

| Compound | VR [1] | MIC50 [2] [µg/mL] | VR (Human alphaherpesvirus 1 [3]) | VR (Human alphaherpesvirus 1 [4]) | MIC50 (Human alphaherpesvirus 1 [5]) [µg/mL] | other results |
| --- | --- | --- | --- | --- | --- | --- |
| Nc1nc(N)c2nnn(C3CC(CO)CC3O)c2n1 (configuration not stated) | 1.3 | 200 (≈ 754 µM) | – | – | – | – |
| Nc1nc(O)c2ncn(C3CC(CO)CC3O)c2n1 (configuration not stated) | 1.3 | 260 (≈ 980 µM) | 0 | 2.6 and 3.1 and 1.9 | – | – |
| Nc1nc(Cl)c2ncn([C@@H]3C[C@H](CO)C[C@H]3O)c2n1 | 0.5 | > 284 | 1.5 | 0.1 | 190 (≈ 670 µM) | – |
| Nc1nc2c(ncn2COCCO)c(=O)[nH]1 [ACYCLOVIR] | – | – | 0 | 5.7 | – | Ratio [6]: 0.33; MIC50 (Human alphaherpesvirus 1 [7]; Human alphaherpesvirus 1, read-out: MIC50): 3 µg/mL (≈ 13.3 µM) |
| NC(=O)c1ncn([C@@H]2O[C@H](CO)[C@@H](O)[C@H]2O)n1 [RIBAVIRIN] | 2.6 and 2.9 | – | – | – | – | Ratio [8]: 0.19; Ratio [9]: 0.45 |
| Nc1ncnc2c1ncn2[C@@H]1O[C@H](CO)[C@@H](O)[C@@H]1O [VIDARABINE] | – | – | 2.4 | 2 and 2.1 | 6 (≈ 22.5 µM) | Ratio [10]: 0.63; Ratio [11]: 1.5; Ratio [12]: 1.3; MIC50 (Human alphaherpesvirus 1 [7]): 15 µg/mL and 18 µg/mL and 34 µg/mL; Ratio [13]: 0.95; Ratio [14]: 1.44 |
